Bioassay records (PubChem BioAssay)
A selection: hits, their analogues and other compounds. The true share with any hit is near 1.6%.
PLCb3 inh: human PLC-beta3 inhibitors, primary screen, biochemical, fluorescence. 1-phosphatidylinositol 4,5-bisphosphate phosphodiesterase beta-3 (Homo sapiens), Q01970. 0.18% of 370,000 active. inhibition, % at 12.2 µM. Purified PLC-beta3, fluorogenic substrate; in the data active means inhibition above about 11%;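 further: 0% = median of compound wells on plate and 100% = full blocker control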
Target sequence (Q01970 whole entry, looked up): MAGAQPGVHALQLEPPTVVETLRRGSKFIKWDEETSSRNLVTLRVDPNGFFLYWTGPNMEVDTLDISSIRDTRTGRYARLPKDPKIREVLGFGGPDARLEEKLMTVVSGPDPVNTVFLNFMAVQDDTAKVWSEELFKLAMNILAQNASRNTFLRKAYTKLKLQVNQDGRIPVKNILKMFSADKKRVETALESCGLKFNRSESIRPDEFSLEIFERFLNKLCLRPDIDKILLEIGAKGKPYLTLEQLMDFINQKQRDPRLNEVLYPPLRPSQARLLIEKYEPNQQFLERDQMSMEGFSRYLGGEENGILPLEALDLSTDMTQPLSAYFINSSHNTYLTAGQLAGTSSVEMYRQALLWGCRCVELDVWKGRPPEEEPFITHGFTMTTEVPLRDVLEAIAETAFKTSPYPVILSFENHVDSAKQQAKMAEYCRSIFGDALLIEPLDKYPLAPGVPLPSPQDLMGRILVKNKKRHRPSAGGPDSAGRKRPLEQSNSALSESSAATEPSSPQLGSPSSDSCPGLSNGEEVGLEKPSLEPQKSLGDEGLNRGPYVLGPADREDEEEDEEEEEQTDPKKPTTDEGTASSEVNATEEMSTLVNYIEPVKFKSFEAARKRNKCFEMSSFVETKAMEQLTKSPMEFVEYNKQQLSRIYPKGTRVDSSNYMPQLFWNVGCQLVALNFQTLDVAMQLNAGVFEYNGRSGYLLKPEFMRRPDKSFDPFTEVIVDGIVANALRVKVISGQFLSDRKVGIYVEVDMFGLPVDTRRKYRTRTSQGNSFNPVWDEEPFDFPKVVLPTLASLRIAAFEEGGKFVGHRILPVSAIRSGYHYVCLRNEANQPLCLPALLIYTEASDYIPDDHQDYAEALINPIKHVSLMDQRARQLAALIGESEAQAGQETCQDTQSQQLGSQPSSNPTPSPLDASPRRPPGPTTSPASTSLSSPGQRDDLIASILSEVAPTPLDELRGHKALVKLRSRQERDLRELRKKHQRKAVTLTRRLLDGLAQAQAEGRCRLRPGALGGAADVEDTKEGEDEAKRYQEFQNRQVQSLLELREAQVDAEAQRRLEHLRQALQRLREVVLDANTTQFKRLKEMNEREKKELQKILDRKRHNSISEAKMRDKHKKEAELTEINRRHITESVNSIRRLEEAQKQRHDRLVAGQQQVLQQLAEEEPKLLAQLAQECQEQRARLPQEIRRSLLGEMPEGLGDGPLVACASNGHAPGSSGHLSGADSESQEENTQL
procasp3 activ: activators of human procaspase-3 D3A mutant, primary screen, biochemical, absorbance, PC-3 D3A mutant, single concentration | Caspase-3 (Homo sapiens), P42574 | recombinant procaspase-3 D3A, Ac-DEVD-pNA absorbance 405 nm | activation, % at 8.5 µM | 0.11% of 330,000 active;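 active means activation above the mean of all tested compounds plus 3 SD, cut at about 21% in these data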;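 further: 0% = DMSO alone and 100% = DMSO wells spiked with extra 5 µM PC-3 D3A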
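Technique: 405 nm absorbance of p-nitroaniline, reads at 0 and 120 min; Test system: Procaspase-3 D3A mutant; Incubation: 1 h enzyme-compound preincubation, then 2 h substrate reaction, 25 °C; Repeats: singlicate, each compound tested once; Benchmarks: low control DMSO wells, high control DMSO plus 5 µM PC-3 D3A.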
PLCg1 inh: PLC-gamma1 enzyme inhibitors, primary screen, biochemical, fluorescence, purified enzyme | 1-phosphatidylinositol 4,5-bisphosphate phosphodiesterase gamma-1 (Homo sapiens), P19174 | fluorogenic substrate | inhibition, % at 12.2 µM | 0.84% of 370,000 active | AID 720700, 2013; in the data active means inhibition above about 9.5%
HGIII-sPLA2 inh: human group III sPLA2 inhibitors, primary screen, biochemical, QFRET, BODIPY PC-A2 liposome substrate; Group 3 secretory phospholipase A2 (Homo sapiens), Q9NZ20; QFRET BODIPY PC-A2 liposome hydrolysis, fluorescence; inhibition, % at 12.2 µM; 0.56% of 370,000 active; AID 743126, 2013;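 active means inhibition above mean plus 3 SD of compounds lying within the high and low control bounds, cut at about 19% in these data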;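 further: 0% = median of test compound wells and 100% = no enzyme DMSO wells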
procasp7 counter: procaspase-7 activators, primary screen, counter-screen for procaspase-3 activator project, biochemical, absorbance, HTS, human; recombinant procaspase-7, Ac-DEVD-pNA absorbance 405 nm; D23A/D198A/D206A triple mutant, cannot self-cleave; scale: DMSO 0, 5 µM enzyme 100; Caspase-7 (Homo sapiens), P55210; 0.093% of 330,000 active; activation, % at 8.5 µM;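 active means percent activation above the screen-wide mean plus 3 SD, cut at about 25% in these data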
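System: Procaspase-7 triple mutant (PC-7 D3A); measure: % activation from two-timepoint absorbance difference, scaled to controls; times: 1 h compound preincubation, 2 h substrate cleavage, 25 °C; also added: Ac-DEVD-pNA substrate, 400 µM as added; measured by: Epi-absorbance of released pNA at 405 nm, two timepoints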
sPLA2 confirm: human group III sPLA2 inhibitors, confirmation, biochemical, QFRET, triplicate; recombinant hGIII-sPLA2, BODIPY PC-A2 QFRET fluorescence; AID 743280, 2014; shares compounds with HGIII-sPLA2 inh; 34% of 2,000 active; inhibition, % at 12.2 µM;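 active means mean inhibition across triplicates above the hit cutoff set in the earlier primary screen, cut at about 19% in these data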;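 further: 0% = enzyme with DMSO and 100% = DMSO wells lacking enzyme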
535nm interf: 535nm fluorescence optical interference, confirmation, artefact control for HGIII-sPLA2 inhibitor project, biochemical, QFRET | AID 743282, 2014 | inhibition, % at 12.2 µM | shares compounds with HGIII-sPLA2 inh | 8.5% of 2,000 active | BODIPY FL product fluorescence interference;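 active means average inhibition above the solvent-only control mean plus 3 SD, cut at about 6% in these data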;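 further: 0% = DMSO with substrate plus product and 100% = DMSO with substrate alone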
535nm interf DR: 535nm fluorescence optical interference, dose response, artefact control for HGIII-sPLA2 inhibitor project, biochemical, QFRET. IC50, µM. 240 tested, under 10 active. AID 743455, 2014. BODIPY FL product fluorescence interference, cell-free. shares compounds with HGIII-sPLA2 inh;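 active means IC50 at or below 10 µM; inactive means IC50 above 10 µM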
* hit, by the source's call; x = not tested or not shown.

SMILES	PLCb3 inh	procasp3 activ	PLCg1 inh	HGIII-sPLA2 inh	procasp7 counter	sPLA2 confirm	535nm interf	others
CCOC(=O)Cn1cc(CN2CCS(=O)(=O)N(Cc3ccc(OC)cc3)C(C(=O)OC)C2)nn1 (stereo unspecified)	0.0	x	-0.9	3.4	x	x	x
Cc1ccccc1NC(=O)Cc1nc(COC(=O)c2nccnc2N)cs1	-80.5	x	-55.8	-3.3	x	x	x
Cc1ccccc1NC(=O)c1c(C)cc(=O)oc1C	6.0	7.3	-4.4	22.7*	5.2	-1.7	-5.6
O=C(NNC(=O)C1CCN(S(=O)(=O)c2ccc(Cl)cc2)CC1)c1ccc(Cl)cc1	0.0	5.8	1.8	-17.6	1.3	x	x
CCOc1cccc(/C=N/NC(=S)Nc2ccccc2[N+](=O)[O-])c1O	-9.6	-1.8	-7.4	24.1*	-0.7	51.6*	13.8*
O=C1CCCCCC(=O)[C@H](O)C[C@H](c2ccccc2)O1	1.9	x	2.5	9.1	x	x	x
COC(CNC(=O)CC1C(=O)N(Cc2ccccc2)C(C)c2nc3ccccc3n21)OC (stereo unspecified)	1.2	3.8	3.4	-1.3	8.9	x	x
COc1ccccc1N(C)S(=O)(=O)c1ccc(C(=O)NNC(=O)c2ccccc2O)cc1	1.4	x	-1.9	20.1*	x	2.0	1.0
CC1CCCC(NC(=O)CSC2=Nc3ccccc3C3CC=NN23)C1C (stereo unspecified)	-2.0	-5.5	3.1	-3.9	-5.8	x	x
Cc1ccc(C2CC(c3ccc(Cl)cc3)n3nc(N)nc3N2)cc1 (stereo unspecified)	-83.9	4.5	-59.6	7.2	0.1	x	x
S=C1NC2(CCCCC2)Cc2ccccc21	2.4	-7.7	2.7	21.4*	-8.3	13.5	-2.0
O=C(CCc1ccccc1)NC(c1cccs1)c1cc(Cl)c2cccnc2c1O (stereo unspecified)	-9.5	x	-2.6	22.9*	x	14.8	3.8
S=c1[nH]nc(-c2ccccc2)c2ccccc12	2.9	-11.2	8.8	20.3*	-15.1	25.1*	-2.9
Cc1cccc(C(=O)OC(C)CN2CCOCC2)c1 (stereo unspecified)	-0.8	4.6	-0.5	-2.4	5.8	x	x
O=[N+]([O-])c1ccc(NNS(=O)(=O)c2cc(Cl)ccc2Cl)nc1	-7.7	x	-0.2	23.5*	x	48.3*	72.2*
O=C1CN(C(=O)c2cc([N+](=O)[O-])ccc2Cl)C(c2ccccc2)c2cc(F)ccc2N1 (stereo unspecified)	2.6	4.4	0.6	30.6*	14.4	6.5	-7.0
CCCNC(=O)N1C[C@H](O)COC[C@H]2O[C@@H](CC(=O)N[C@@H]3CCN(Cc4ccccc4)C3)CC[C@@H]21	-1.4	x	-0.2	17.2	x	x	x
NS(=O)(=O)c1ccc(NC(=S)NC(=O)/C=C/c2cccs2)cc1	-1.3	3.2	-1.7	-1.3	-2.9	x	x
Oc1cccc(NC(=S)Nc2ccc(SC(F)F)cc2)c1	-0.8	-10.0	-1.0	35.2*	-8.2	2.4	4.9
O=C(O)/C=C/C(=O)NCCc1ccc(Cl)cc1	-9.6	-10.4	-1.3	21.8*	5.2	5.8	-3.7
O=C(c1ccc(NC(=S)Nc2ccc(Cl)c(Cl)c2)cc1)N1CCCC1	-2.6	-11.7	0.7	19.5*	-15.7	6.4	-2.8
Cc1nn(-c2ccccc2)c(C)c1C(=O)OCC(=O)N(C)C1CCS(=O)(=O)C1 (stereo unspecified)	-6.5	2.0	1.1	19.9*	4.5	-0.8	-8.4
COc1ccc(C2C(C#N)=C(C)NC3=C2C(=O)CC(C)(C)C3)c(OC)c1 (stereo unspecified)	x	4.2	x	x	2.3	x	x
